Reference: ChEMBL document CHEMBL2169869, “Assay and inhibition of diacylglycerol lipase activity” (Bioorg Med Chem Lett, 2012)
Active and inactive are the calls of the source. The calls are words filed in the database; no cut-off is given here.

Columns and labels:
[1] = biological target: T1, Diacylglycerol lipase-alpha (Mus musculus) (UniProt Q6WQJ1); experiment: Inhibition of mouse DAGLalpha expressed in HEK293T cell membrane using [14C]SAG substrate at 100 nM by scintillation counting based radio-TLC assay; format: cell membranes; conditions: HEK-293T
T1 sequence (whole entry): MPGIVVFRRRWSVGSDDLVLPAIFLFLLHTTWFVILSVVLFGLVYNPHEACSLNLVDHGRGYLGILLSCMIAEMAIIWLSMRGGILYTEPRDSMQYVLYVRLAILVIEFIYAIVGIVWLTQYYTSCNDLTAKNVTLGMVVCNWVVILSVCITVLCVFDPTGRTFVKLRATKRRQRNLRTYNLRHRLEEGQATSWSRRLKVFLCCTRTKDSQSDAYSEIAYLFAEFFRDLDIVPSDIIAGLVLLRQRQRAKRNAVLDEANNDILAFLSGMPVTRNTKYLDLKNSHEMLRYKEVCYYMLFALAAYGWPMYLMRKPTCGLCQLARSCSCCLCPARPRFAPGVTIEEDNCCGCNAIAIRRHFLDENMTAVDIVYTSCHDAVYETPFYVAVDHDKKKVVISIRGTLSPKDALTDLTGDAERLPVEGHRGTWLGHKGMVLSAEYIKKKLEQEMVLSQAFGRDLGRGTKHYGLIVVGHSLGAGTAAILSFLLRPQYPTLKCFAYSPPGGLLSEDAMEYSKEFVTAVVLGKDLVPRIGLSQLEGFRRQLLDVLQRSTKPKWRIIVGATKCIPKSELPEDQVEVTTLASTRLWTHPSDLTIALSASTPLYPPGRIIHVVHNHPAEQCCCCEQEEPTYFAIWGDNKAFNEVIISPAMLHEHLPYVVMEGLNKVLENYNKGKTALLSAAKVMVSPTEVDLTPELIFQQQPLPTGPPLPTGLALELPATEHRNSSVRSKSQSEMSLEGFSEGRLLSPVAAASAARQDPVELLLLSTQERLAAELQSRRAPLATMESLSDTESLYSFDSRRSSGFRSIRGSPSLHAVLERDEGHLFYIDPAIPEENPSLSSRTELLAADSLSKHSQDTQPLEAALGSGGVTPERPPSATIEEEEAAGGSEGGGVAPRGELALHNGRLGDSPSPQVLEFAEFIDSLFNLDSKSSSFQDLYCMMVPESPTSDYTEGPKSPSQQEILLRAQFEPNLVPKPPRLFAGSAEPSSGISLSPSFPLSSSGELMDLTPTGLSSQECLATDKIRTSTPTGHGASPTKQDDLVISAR
How it was run: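 mDAGLα radio-TLC using 8.8 μg membrane protein in 50 mM Tris pH 7.4 with 10 mM CaCl2. Inhibitor tested at 10 nM–10 μM, preincubated 15 min at 37 °C. [14C]SAG 20 μM final for 20 min at 37 °C. CHCl3/MeOH quench, silica TLC, phosphorimaging. Activity = labelled 2-AG+AA over total label. n=1–2.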

[2] = biological target: T1, Diacylglycerol lipase-alpha (Mus musculus); experiment: Inhibition of mouse DAGLalpha expressed in HEK293T cell membrane using [14C]SAG substrate at 10 nM by scintillation counting based radio-TLC assay; format: cell membranes; conditions: HEK-293T
Sus scrofa = species on record: Sus scrofa; experiment: Inhibition of porcine pancreatic lipase type 2 at 10 uM by FRET assay
[3] = biological target: T2, Fatty-acid amide hydrolase 1 (Rattus norvegicus) (UniProt P97612); experiment: Inhibition of rat histidine tagged FAAH expressed in Escherichia coli at 10 uM by coumarin ester substrate fluorescence assay
T2 sequence (whole entry): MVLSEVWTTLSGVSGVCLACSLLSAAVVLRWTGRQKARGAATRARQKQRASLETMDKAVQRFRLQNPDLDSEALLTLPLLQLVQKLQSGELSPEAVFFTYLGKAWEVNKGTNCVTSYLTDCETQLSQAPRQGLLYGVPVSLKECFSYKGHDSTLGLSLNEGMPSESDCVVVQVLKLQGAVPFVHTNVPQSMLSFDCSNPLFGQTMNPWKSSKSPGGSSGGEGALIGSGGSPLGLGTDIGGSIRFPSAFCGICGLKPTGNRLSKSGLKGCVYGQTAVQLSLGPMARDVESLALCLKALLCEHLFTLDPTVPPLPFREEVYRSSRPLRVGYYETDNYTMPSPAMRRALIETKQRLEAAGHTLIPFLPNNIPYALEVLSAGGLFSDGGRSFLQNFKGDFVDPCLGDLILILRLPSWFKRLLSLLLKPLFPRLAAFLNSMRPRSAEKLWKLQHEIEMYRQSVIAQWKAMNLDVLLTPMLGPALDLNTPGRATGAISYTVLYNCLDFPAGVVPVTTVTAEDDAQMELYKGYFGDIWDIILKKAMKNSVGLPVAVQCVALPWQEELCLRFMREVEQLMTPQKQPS

[4] = biological target: T3, Monoglyceride lipase (Homo sapiens) (UniProt Q99685); experiment: Inhibition of human N-terminal histidine tagged full length MAGL expressed in Escherichia coli at 10 uM by coumarin ester substrate fluorescence assay
T3 sequence (whole entry): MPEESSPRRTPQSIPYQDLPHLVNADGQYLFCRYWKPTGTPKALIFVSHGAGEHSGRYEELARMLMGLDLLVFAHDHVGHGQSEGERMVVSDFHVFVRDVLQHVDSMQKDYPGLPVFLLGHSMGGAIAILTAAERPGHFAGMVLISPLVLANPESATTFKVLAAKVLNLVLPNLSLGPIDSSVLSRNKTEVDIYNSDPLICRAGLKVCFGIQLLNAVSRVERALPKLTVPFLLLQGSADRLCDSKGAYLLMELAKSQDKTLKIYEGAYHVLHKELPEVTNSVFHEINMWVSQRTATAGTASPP

Structure (SMILES) | inhibition [1] [%] | inhibition [2] | inhibition (Sus scrofa) [%] | inhibition [3] [%] | inhibition [4] [%]
CCCCCCCCCCC[C@@H](C[C@@H]1OC(=O)[C@H]1CCCCCC)OC(=O)[C@H](NC=O)[C@H](C)CC | 29 | 33% | 99 | 28 | 39
CCCCCCCCCCC[C@@H](C[C@@H]1OC(=O)[C@H]1CCCCCC)OC(=O)[C@H](NC=O)[C@@H](C)CC | 51 | 19% | 95 | 0 | 42
O=C(Oc1ccc([N+](=O)[O-])cc1)N1CCC(C(O)(c2ccc3c(c2)OCO3)c2ccc3c(c2)OCO3)CC1 |  | inactive | 36 | 97 | 100
CCCCCCCCCCC[C@@H](C[C@@H]1OC(=O)[C@H]1CCCCCC)OC(=O)[C@H](CC)NC=O | 68 | 50% | 97 | 12 | 45
CCCCCCCCCCC[C@@H](C[C@@H]1OC(=O)[C@H]1CCCCCC)OC(=O)[C@@H](NC=O)[C@H](C)CC | 61 | 60% | 98 | 3 | 1
CCCCCCCCCCC[C@@H](C[C@@H]1OC(=O)[C@H]1CCCCCC)OC(=O)[C@@H](NC=O)[C@@H](C)CC | 80 | 69% | 99 | 7 | 16
CCCCCCCCCCC[C@@H](C[C@@H]1OC(=O)[C@H]1CCCCCC)OC(=O)[C@H](CC(C)C)NC=O [ORLISTAT] | 72 | 55% | 98 | 6 | 47
